In assay [1] the target is T1, Adrenergic receptor alpha-1 (Rattus norvegicus, UniProt P15823+P23944+P43140).
T1 sequence (P15823 whole entry): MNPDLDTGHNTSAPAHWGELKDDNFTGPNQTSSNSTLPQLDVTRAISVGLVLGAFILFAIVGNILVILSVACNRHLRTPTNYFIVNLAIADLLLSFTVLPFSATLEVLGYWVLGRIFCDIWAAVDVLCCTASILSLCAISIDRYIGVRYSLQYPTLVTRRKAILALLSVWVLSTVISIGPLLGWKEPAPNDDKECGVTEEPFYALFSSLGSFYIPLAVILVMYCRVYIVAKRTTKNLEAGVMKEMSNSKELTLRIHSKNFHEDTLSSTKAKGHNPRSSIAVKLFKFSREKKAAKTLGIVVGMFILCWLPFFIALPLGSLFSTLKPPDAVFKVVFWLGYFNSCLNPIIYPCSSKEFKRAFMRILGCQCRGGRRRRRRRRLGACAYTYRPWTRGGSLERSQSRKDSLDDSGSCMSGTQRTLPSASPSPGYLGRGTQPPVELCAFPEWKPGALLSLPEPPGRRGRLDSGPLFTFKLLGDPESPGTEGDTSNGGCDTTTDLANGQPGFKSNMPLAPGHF
T1 sequence (P23944 whole entry): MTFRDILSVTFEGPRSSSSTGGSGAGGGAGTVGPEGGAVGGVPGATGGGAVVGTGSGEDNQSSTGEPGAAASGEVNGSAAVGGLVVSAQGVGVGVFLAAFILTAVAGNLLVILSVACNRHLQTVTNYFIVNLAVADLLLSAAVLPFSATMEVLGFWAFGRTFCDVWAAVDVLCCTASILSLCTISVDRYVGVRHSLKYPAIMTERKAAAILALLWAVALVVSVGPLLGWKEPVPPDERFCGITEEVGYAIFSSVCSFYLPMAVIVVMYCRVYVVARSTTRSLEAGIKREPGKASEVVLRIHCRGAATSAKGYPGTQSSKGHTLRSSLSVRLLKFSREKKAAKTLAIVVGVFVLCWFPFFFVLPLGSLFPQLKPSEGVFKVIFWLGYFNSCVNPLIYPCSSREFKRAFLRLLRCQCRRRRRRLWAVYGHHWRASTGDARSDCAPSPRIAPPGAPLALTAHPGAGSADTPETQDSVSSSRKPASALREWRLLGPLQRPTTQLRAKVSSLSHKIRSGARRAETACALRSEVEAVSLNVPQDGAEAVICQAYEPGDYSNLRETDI
T1 sequence (P43140 whole entry): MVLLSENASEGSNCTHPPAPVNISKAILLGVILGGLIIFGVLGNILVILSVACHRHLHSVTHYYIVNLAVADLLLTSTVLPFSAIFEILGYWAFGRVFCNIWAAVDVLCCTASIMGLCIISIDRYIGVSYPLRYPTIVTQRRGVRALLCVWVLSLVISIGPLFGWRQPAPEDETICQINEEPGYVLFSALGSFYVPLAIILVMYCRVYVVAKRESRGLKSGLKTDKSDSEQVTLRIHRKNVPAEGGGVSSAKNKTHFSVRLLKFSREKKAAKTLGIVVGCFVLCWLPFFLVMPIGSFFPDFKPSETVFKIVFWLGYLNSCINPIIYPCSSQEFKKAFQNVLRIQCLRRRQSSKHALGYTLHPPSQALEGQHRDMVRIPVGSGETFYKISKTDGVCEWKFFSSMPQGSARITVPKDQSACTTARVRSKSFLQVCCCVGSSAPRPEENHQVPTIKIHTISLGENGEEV
The experiment in a line: In vitro inhibitory concentration against radioligand [3H]prazosin binding to alpha-1 adrenergic receptor in rat cortical membrane. It is filed as cell membranes. The procedure, abridged: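 Male CRL:CD(SD)BR-COBS rats (~150 g) were decapitated. Cortex was homogenized in 50 mM Tris-HCl pH 7.4, spun at 50000g, given 10 min at 37 °C and washed. Incubation buffer had 0.1% ascorbic acid and 10 μM pargyline. GF/B filtration and scintillation counting; IC50 from dose-inhibition curves.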

Another assay has as its target D(2) dopamine receptor (Rattus norvegicus, UniProt P61169). The experiment in a line: In vitro inhibitory concentration against radioligand [3H]spiperone binding to Dopamine receptor D2 in rat striatal membrane. It is filed as cell membranes, Striatum. In short, it runs like this: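 Rat striatum was used, with incubation buffer 50 mM Tris-HCl pH 7.1 plus pargyline 10 μM, NaCl 120 mM, KCl 5 mM, CaCl2 2 mM, MgCl2 1 mM and 0.1% ascorbic acid. [3H]spiperone 0.2 nM final, 15 min at 37 °C; (-)sulpiride 100 μM defined nonspecific binding. GF/B filtration, scintillation counting, IC50 from fitted curves.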

The target of assay [2] is T2, Serotonin 3 (5-HT3) receptor (Rattus norvegicus, UniProt P35563+Q9JJ16).
T2 sequence (P35563 whole entry): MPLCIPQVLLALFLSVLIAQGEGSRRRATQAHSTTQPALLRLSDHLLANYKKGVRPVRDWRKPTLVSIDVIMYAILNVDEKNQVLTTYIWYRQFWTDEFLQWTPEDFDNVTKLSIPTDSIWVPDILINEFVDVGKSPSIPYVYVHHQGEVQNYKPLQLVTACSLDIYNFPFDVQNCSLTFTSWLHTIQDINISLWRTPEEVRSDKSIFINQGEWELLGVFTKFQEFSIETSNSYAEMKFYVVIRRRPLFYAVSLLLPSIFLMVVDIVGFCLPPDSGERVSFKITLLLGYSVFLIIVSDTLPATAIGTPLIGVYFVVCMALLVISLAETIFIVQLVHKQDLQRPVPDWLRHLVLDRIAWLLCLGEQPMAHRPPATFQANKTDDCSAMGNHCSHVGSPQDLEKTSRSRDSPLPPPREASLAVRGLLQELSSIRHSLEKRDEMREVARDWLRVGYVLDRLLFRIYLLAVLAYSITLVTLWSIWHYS
T2 sequence (Q9JJ16 whole entry): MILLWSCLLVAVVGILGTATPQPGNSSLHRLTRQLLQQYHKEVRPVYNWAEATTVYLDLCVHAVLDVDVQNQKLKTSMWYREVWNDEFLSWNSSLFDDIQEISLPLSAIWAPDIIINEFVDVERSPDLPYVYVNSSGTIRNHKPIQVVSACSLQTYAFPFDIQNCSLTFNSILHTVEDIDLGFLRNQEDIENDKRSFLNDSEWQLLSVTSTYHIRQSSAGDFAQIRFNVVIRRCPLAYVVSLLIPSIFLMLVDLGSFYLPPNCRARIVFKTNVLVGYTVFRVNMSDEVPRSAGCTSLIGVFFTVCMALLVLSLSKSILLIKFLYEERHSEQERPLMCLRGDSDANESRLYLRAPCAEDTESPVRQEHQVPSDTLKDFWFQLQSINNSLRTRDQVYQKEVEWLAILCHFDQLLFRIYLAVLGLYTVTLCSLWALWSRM
In words: In vitro inhibitory concentration against radioligand [3H]BRL-43694 binding to 5-hydroxytryptamine 3 receptor in rat cortical membrane. Format: cell membranes. In short, it runs like this: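 Rat cortex was homogenized in 50 mM Hepes-HCl pH 7.5, then incubated in 50 mM Hepes-HCl pH 7.4 with 10 μM pargyline. [3H]-BRL43694 1 nM final, 30 min at 25 °C; nonspecific binding with GR38032 10 μM. Filtration through GF/B, liquid scintillation counting, IC50 from dose-inhibition curves.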

The source of these data is ChEMBL document CHEMBL1129944, “[[(Arylpiperazinyl)alkyl]thio]thieno[2,3-d]pyrimidinone derivatives as high-affinity, selective 5-HT1A receptor ligands” (J Med Chem, 1997).

The term IC50 denotes the concentration that inhibits the measured activity by half. A higher IC50 goes with weaker potency.

As for `COc1ccccc1C1CCN(CCCSc2nc3sc(C)c(C)c3c(=O)n2N)CC1`, the IC50 in assay [1] is 36 nM; on D(2) dopamine receptor, 100 nM; in assay [2], 600 nM.
For `Cc1sc2nc(SCCCN3CCN(c4ncccn4)CC3)n(N)c(=O)c2c1C`, in that order: 506 nM, 2000 nM and 20 nM.
For `COc1ccccc1N1CCN(CCCSc2nc3sc(C)c(C)c3c(=O)n2N)CC1`, in that order: 7.3 nM, 60 nM and 800 nM.
